Values joined by “and” are separate entries in the source; they are usually repeats but may differ in a detail not shown here. Equal entries are not always repeated.
Tests used:
mTOR = settings: cited from earlier work
[1] = tested on: peripheral blood mononuclear cells; assay: Autophagic vesicles in serial PBMC by quantitative electron microscopy; assay type: in vivo, human; settings: after one week of everolimus alone; 11 patients
How it was run: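 Cancer patients took everolimus 10 mg alone for one week, then HCQ 400 or 600 mg twice daily was added. Serial PBMC were collected before treatment, after one cycle and after two cycles (one week of everolimus alone; one month combined) in a limited number of patients (3 at 400 mg, 8 at 600 mg). PBMC were fixed for quantitative EM of autophagic vesicles.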

[2] = tested on: advanced clear cell renal carcinoma (ccRCC); settings: cited from earlier work
[3] = no reference given; cited from earlier work
[4] = HCQ population pharmacokinetics, whole blood concentrations by HPLC-MS/MS; assay type: in vivo, human
How it was run: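 HCQ 400 or 600 mg twice daily was given with everolimus, with a draw at each visit plus intensive sampling in a few patients (pre-dose, 15 min, 30 min, 1, 2, 3, 4, 6 h). Heparinized whole blood was stored at −70 °C and spiked with d4-HCQ internal standard. It was acetonitrile/methanol-precipitated and run on LC-MS/MS (positive ESI, MRM 337.275→248.152) in duplicate. The curve was 1–7500 ng/mL (LLOQ 1.0 ng/mL). A 2-compartment first-order-absorption model was fitted.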

[5] = tested on: patients with advanced RCC; settings: human, in vivo, po, 5 weeks
[6] = 2-compartment population PK model, 27 patients, oral HCQ
[7] = 1000 bootstrap runs, population PK model

Q: With `CO[C@H]1C[C@@H]2CC[C@@H](C)[C@@](O)(O2)C(=O)C(=O)N2CCCC[C@H]2C(=O)O[C@H]([C@H](C)C[C@@H]2CC[C@@H](OC(=O)C(C)(CO)CO)[C@H](OC)C2)CC(=O)[C@H](C)/C=C(\C)[C@@H](O)[C@@H](OC)C(=O)[C@H](C)C[C@H](C)/C=C/C=C/C=C/1C` [temsirolimus] as the molecule, how does the “mTOR inhibition in PBMC” value (mTOR) read?
A: Its value is “sustained mTOR inhibition”.

Q: Which “Drug-induced change in autophagic vesicles in PBMC” value [1] does the source give for `CO[C@H]1C[C@@H]2CC[C@@H](C)[C@@](O)(O2)C(=O)C(=O)N2CCCC[C@H]2C(=O)O[C@H]([C@H](C)C[C@@H]2CC[C@@H](OCCO)[C@H](OC)C2)CC(=O)[C@H](C)/C=C(\C)[C@@H](O)[C@@H](OC)C(=O)[C@H](C)C[C@H](C)/C=C/C=C/C=C/1C` [everolimus, Everolimus] here?
A: The value was “no significant drug-induced changes”.

Q: And the “Hazard ratio for PFS, everolimus versus placebo” value ([2]; 95% CI 0.22–0.40, p<0·0001)?
A: Its value is 0.30.

Q: What about the “Median PFS, everolimus alone, CHECKMATE 025” value [2] of the same molecule?
A: Its value is 4.6 months.

Q: What about the “Median PFS, everolimus alone, METEOR” value [2] of the same molecule?
A: Its value is 3.8 months.

Q: And the “Response rate, everolimus single agent” value [2]?
A: Its value is 1%.

Q: And the “Median PFS, everolimus alone, RECORD-1” value ([2]; everolimus 10 mg daily after TKI progression)?
A: Its value is 4.01 months and 4 months.

Q: Which results are given for `CCN(CCO)CCCC(C)Nc1ccnc2cc(Cl)ccc12` (stereo not drawn) [HCQ, Hydroxychloroquine]?
A: Plasma protein binding [3]: not extensively bound to plasma proteins; Cl/F, apparent oral clearance, Model estimate [4, 6]: 7.98 L/h; Q, intercompartmental clearance, Model estimate [4, 6]: 14.98 L/h; V2/F, apparent peripheral volume of distribution, Model estimate [4, 6]: 3604.83 L; Ka, absorption rate constant, Model estimate ([4]; 2-compartment population PK model, 163 blood samples from 27 patients, oral HCQ): 0.93 h; Cl/F, apparent oral clearance, Bootstrap Estimate [4, 7]: 8.00 L/h; Ka, absorption rate constant, Bootstrap Estimate [4, 7]: 1.00 h; Q, intercompartmental clearance, Bootstrap Estimate [4, 7]: 15.02 L/h; V2/F, apparent peripheral volume of distribution, Bootstrap Estimate [4, 7]: 3598.91 L; Vd/F ([4]; human, whole blood, po): 600 L; Recommended phase II dose (RP2D) of HCQ [5]: 600 mg

Reference: PMC8915191 (Clinical cancer research : an official journal of the …, 2019)
